ChEMBL document CHEMBL1146556, “Acetophenone derivatives from Acronychia pedunculata” (J Nat Prod, 2003)

Key:
[1] = tested on: Radical scavenging activity; test: Antioxidant activity assessed as DPPH radical scavenging activity at 500 uM after 30 mins; assay type: functional
Outline: (§1)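 Radical scavenging was read as percent inhibition after a 30 min incubation.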

[2] = target: T1, Tyrosinase (Homo sapiens) (UniProt P14679); test: Inhibition of tyrosinase at 500 uM
T1 sequence (whole entry): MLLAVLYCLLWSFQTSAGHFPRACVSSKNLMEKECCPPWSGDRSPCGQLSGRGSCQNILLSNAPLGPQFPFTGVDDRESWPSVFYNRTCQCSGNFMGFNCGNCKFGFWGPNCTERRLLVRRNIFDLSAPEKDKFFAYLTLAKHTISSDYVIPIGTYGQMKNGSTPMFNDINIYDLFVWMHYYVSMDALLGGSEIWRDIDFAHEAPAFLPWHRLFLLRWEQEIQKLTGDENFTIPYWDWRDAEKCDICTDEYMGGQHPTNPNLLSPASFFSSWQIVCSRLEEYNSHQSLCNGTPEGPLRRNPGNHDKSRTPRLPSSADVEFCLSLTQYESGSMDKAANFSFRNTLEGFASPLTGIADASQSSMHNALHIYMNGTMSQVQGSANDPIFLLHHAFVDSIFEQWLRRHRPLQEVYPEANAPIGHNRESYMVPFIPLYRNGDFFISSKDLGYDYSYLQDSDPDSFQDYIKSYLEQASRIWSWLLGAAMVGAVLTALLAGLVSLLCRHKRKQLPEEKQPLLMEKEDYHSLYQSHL

[3] = tested on: Radical scavenging activity; test: Antioxidant activity assessed as DPPH radical scavenging activity after 30 mins; assay type: functional; outline: as §1
Tyrosinase = target: T2, Tyrosinase (Homo sapiens, UniProt P14679); test: Inhibition of tyrosinase
T2 sequence (P14679 whole entry): T1 sequence (whole entry)

inhibition [2] [%] | IC50 [3] [µM] | IC50 (Tyrosinase) [µM] | Molecule | inhibition [1] [%]
2.5 |  |  | COc1c(CC=C(C)C)c2c(c(O)c1C(C)=O)C=CC(C)(C)O2 | 2.9
 | 8.3 |  | VITAMIN E | 
6.5 |  |  | COc1c(CC=C(C)C)c2c(c(O)c1C(C)=O)C[C@H](C(C)(C)O)O2 | 5.3
11.8 |  |  | COc1c(CC=C(C)C)c(O)c(C=O)c(O)c1C(C)=O | 3.1
 | 493 | 333 | COc1c(CC=C(C)C)c(O)c([C@H](CC(C)C)c2c(O)c(CC=C(C)C)c(O)c(C(C)=O)c2O)c(O)c1C(C)=O [ACROVESTONE] | 
16.8 |  |  | COc1c(CC=C(C)C)c(O)c(C(=O)CC(C)C)c(O)c1C(C)=O | 8.3
8.1 |  |  | C=C(C)C(O)Cc1c(O)cc(O)c(C(C)=O)c1OC (stereo not drawn) | 10.3
